From ChEMBL document CHEMBL4811252, “Identification of novel 1,3-diaryl-1,2,4-triazole-capped histone deacetylase 6 inhibitors with potential anti-gastric cancer activity” (Eur J Med Chem, 2021)
Calls of active or inactive are those of the source. The rule behind the calls is not given here.

What was measured:
[1] = target: T1, Protein deacetylase HDAC6 (Homo sapiens, UniProt Q9UBN7); assay: Inhibition of recombinant full length human HDAC6 expressed in baculovirus infected Sf9 cells using Z-(Ac)-Lys-AMC as substrate incubated for 40 mins by fluorescence based assay
T1 sequence (Q9UBN7 whole entry): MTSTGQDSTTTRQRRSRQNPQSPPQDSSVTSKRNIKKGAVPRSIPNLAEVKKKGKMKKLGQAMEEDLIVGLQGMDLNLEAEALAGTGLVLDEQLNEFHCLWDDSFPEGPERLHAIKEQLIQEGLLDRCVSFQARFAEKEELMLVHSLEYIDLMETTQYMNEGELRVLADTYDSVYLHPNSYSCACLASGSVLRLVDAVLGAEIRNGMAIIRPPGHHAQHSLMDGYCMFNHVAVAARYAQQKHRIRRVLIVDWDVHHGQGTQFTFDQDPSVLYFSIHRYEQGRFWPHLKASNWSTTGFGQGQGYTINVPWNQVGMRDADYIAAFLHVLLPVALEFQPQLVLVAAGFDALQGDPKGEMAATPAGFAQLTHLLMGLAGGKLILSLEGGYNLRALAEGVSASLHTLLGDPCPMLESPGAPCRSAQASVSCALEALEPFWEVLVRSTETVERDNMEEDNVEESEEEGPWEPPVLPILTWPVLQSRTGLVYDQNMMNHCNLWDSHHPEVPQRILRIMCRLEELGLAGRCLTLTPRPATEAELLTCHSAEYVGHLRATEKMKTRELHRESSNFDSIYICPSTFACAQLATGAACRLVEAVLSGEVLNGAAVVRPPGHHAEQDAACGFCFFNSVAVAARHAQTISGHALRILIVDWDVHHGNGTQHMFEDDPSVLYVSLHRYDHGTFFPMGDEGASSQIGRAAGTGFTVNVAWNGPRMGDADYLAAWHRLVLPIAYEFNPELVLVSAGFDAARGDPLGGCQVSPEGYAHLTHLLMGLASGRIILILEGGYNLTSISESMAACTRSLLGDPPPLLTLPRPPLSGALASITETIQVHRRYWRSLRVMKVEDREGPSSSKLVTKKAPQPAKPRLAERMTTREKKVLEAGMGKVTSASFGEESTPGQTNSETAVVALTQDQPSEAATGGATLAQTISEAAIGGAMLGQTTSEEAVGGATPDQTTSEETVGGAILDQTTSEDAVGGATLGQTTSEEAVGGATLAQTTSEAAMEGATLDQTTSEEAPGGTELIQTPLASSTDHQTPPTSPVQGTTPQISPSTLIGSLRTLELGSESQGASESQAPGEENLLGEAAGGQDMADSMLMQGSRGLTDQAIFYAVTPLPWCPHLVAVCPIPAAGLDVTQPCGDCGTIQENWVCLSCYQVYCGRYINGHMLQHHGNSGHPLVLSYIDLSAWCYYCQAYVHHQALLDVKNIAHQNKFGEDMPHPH

[2] = Acute toxicity in C57BL/6 mouse assessed as kidney tissue damage at 2 g/kg, po administered via gavage measured up to 14 days by HE staining based assay; assay type: organism-based; settings: in vivo, 2000 mg/kg, 336 h, time <=14 day
Outline: (§1)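 Mice aged 8-10 weeks, 20 females and 20 males, split into two groups: vehicle control (0.5% CMC-Na) or a single oral gavage dose of 2000 mg/kg. Animals were fed and observed normally for 14 days, recording body weight, mortality and behaviour. Heart, liver, spleen, lung and kidney sections were then fixed, embedded and H&E stained.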

MGC-803 [3] = assay: Induction of apoptosis in human MGC803 cells assessed as necrotic cells at 4 uM measured after 48 hrs by Annexin-V FITC/PI staining based flow cytometry (reference value: 4.74%); assay type: functional
MGC-803 [4] = assay: Induction of apoptosis in human MGC803 cells assessed as early apoptotic cells at 8 uM measured after 48 hrs by Annexin-V FITC/PI staining based flow cytometry (reference value: 0.19%); assay type: functional
MGC-803 [5] = assay: Induction of apoptosis in human MGC803 cells assessed as necrotic cells at 8 uM measured after 48 hrs by Annexin-V FITC/PI staining based flow cytometry (reference value: 4.74%); assay type: functional
MGC-803 [6] = assay: Antiproliferative activity against human MGC803 cells at 2 to 8 uM after 72 hrs by EdU staining based assay; assay type: functional, cell-based; settings: dose 2-8 µM
Outline: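 MGC803 cells exposed to 0, 2, 4 or 8 µM for 72 h in 24-well plates, then EdU staining per kit instructions. EdU+ cells were imaged by immunofluorescence and quantified. Mean ± SD of three independent experiments; DMSO control.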

MGC-803 [7] = assay: Induction of apoptosis in human MGC803 cells assessed as downregulation of Bcl2 expression after 48 hrs by Western blotting analysis; assay type: functional, cell-based; settings: dose 2-8 µM
Outline: (§2)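 MGC803 cells treated for 48 h, then lysed (0.1% SDS, 150 mM NaCl, 25 mM Tris-HCl, 1% deoxycholate, 1% NP-40, 1% PMSF). Protein quantified by BCA and resolved on 8–10% SDS-PAGE onto PVDF. Blocked in 5% milk, primary antibodies overnight at 4 °C, HRP secondary, ECL. GAPDH, total α-tubulin and H3 as references. Mean ± SD of three experiments.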

[8] = Acute toxicity in C57BL/6 mouse assessed as heart tissue damage at 2 g/kg, po administered via gavage measured up to 14 days by HE staining based assay; assay type: organism-based; settings: in vivo, 2000 mg/kg, 336 h, time <=14 day; outline: as §1
MGC-803 [9] = assay: Antiproliferative activity against human MGC803 cells incubated for 72 hrs by MTT assay; assay type: functional, cell-based; settings: MGC-803, 72 h
MGC-803 [10] = assay: Induction of apoptosis in human MGC803 cells assessed as increase in caspase-9 expression after 48 hrs by Western blotting analysis; assay type: functional, cell-based; settings: dose 2-8 µM; outline: as §2
Histone deacetylase 2 = Histone deacetylase 2 (Homo sapiens, UniProt Q92769); assay: Inhibition of HDAC2 (unknown origin)
MGC-803 [11] = assay: Induction of apoptosis in human MGC803 cells assessed as increase in PARP expression after 48 hrs by Western blotting analysis; assay type: functional, cell-based; settings: dose 2-8 µM; outline: as §2
[12] = target: T2, Protein deacetylase HDAC6 (Homo sapiens) (UniProt Q9UBN7); assay: Binding affinity to HDAC6 in human MGC803 cells assessed as increase in thermal stability at 4 uM after 6 hrs by CETSA; assay type: cell-based; settings: MGC-803
T2 sequence (whole entry): T1 sequence (Q9UBN7 whole entry)
Outline: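 MGC803 grown 24 h in 6-well plates, then exposed to DMSO or 4 µM compound for 6 h. Cells resuspended in ice-cold PBS and split into 6 tubes. Lysed by repeated freeze-thaw, heated 3 min across a 44 to 54 °C gradient. Soluble HDAC6 in the supernatant read by Western blot.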

Histone deacetylase 3 = Histone deacetylase 3 (Homo sapiens, UniProt O15379); assay: Inhibition of HDAC3 (unknown origin)
[13] = Acute toxicity in C57BL/6 mouse assessed as spleen tissue damage at 2 g/kg, po administered via gavage measured up to 14 days by HE staining based assay; assay type: organism-based; settings: in vivo, 2000 mg/kg, 336 h, time <=14 day; outline: as §1
[14] = target: T1, Protein deacetylase HDAC6; assay: Binding affinity to recombinant human HDAC6 by BLI assay
Histone deacetylase 1 [15] = target: T3, Histone deacetylase 1 (Homo sapiens, UniProt Q13547); assay: Inhibition of recombinant human HDAC1 using Z-(Ac)-Lys-AMC as substrate incubated for 40 mins by fluorescence based assay
Histone deacetylase 1 [16] = target: T3, Histone deacetylase 1; settings: dose 100.0 nM, time 40.0 min

T3 sequence (Q13547 whole entry): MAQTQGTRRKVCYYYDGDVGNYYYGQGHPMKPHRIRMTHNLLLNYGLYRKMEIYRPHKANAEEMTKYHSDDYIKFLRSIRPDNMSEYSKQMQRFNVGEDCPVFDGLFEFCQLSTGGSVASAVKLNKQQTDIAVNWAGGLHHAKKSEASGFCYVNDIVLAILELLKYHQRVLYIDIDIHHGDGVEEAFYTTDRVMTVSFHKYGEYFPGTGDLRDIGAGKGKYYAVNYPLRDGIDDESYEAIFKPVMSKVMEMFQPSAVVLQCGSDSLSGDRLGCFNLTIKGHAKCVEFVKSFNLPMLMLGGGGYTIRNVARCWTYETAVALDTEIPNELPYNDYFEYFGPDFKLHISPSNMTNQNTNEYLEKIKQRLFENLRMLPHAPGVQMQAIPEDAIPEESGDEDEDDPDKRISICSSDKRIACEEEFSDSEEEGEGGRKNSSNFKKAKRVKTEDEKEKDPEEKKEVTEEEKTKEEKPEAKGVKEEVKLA
Histone deacetylase 3, sequence (O15379 whole entry): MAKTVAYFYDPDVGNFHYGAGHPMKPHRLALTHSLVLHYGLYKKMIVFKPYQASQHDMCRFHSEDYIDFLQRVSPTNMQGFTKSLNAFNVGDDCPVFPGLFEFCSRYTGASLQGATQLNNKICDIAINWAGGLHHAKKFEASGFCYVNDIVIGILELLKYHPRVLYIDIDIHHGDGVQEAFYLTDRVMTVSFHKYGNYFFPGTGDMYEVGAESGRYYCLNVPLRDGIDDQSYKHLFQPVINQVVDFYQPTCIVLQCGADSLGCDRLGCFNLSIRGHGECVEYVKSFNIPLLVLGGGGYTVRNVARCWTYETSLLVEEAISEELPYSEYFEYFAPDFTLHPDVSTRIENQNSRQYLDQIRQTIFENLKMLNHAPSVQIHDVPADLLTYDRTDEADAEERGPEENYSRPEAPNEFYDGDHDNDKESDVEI
Histone deacetylase 2, sequence (Q92769 whole entry): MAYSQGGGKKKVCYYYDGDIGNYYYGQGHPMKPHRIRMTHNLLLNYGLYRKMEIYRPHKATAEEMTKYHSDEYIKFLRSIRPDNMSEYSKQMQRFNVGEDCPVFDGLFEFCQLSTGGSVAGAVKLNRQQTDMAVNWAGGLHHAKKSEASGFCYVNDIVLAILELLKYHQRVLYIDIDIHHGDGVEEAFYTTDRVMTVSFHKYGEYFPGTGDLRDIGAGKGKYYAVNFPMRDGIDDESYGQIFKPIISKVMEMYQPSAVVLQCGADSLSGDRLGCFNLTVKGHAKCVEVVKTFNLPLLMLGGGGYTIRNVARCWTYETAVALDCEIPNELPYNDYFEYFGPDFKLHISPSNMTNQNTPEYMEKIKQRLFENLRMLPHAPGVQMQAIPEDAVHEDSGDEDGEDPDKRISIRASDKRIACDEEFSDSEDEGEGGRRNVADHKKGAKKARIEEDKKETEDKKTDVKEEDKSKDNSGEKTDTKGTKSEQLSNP

With Cc1ccc(-c2nc(CNc3ccc(C(=O)NO)cc3)n(-c3ccccc3)n2)s1 the IC50 [1] was 30.6 nM, the Activity [2] was “Non-Toxic” and the Activity (MGC-803 [3]) was 2.21%. For the same compound, the Activity (MGC-803 [4]) was 8.76%, the Activity (MGC-803 [5]) was 1.96% and the Activity (MGC-803 [6]) was “Active”. The Activity (MGC-803 [7]) was “Dose-Dependent Effect”, the Activity [8] was “Non-Toxic” and the IC50 (MGC-803 [9]) was 8450 nM. The Activity (MGC-803 [10]) was “Dose-Dependent Effect”, the IC50 (Histone deacetylase 2) was 224 nM and the Activity (MGC-803 [11]) was “Dose-Dependent Effect”. The Activity [12] was “Active”, the IC50 (Histone deacetylase 3) was 235 nM and the Activity [13] was “Non-Toxic”. For the same compound, the Kd [14] was 7.1 nM, the IC50 (Histone deacetylase 1 [15]) was 3940 nM and the inhibition (Histone deacetylase 1 [16]) was 30.1%.
